Compound activity from PubChem BioAssay.
An excerpt weighted towards active compounds, which were near 3.8% of everything screened.
CSC inhib: cancer stem cell inhibition; cancer stem cell-like cells viability, luminescence; inhibition, % at 7.5 µM; 300,000 compounds, 1.1% hits; AID 2717; in the data active = inhibition above about 75%; tested in HMLE shEcad cells
MC4R ag barr: activates human MC4R beta-arrestin recruitment | U2OS MC4R beta-arrestin complementation, luminescence; percent of melanotan II response, DMSO zero | activation, % at 8.9 µM | 360,000 compounds, 0.98% hits;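 active = activation above a per-plate cutoff, the mean activation of sample wells on that plate plus 3 SD, cut at about 8% in these data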
ANO1 block: blocks the mouse calcium-activated chloride channel TMEM16A; Q8BHY3; HEK293 TMEM16A/YFP iodide influx fluorescence, ionomycin; normalized B-score (activity score, 25-100; higher = stronger inhibition) at 10 µM; 310,000 compounds, 1.2% hits;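 active = ratio plate-corrected score three or more library SD toward inhibition, starting fluorescence score within five deviations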;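 note: score derived from kinetic fluorescence span divided by baseline fluorescence per well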
TMEM16A act: activators or potentiators of mouse TMEM16A chloride channel | HEK293 TMEM16A/YFP-H148Q/I152L, iodide quench fluorescence; hits give low values | 340,000 compounds, 0.3% hits | B-score at 10 µM | AID 623877;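 active = fluorescence-ratio B-score plate-corrected deviation score at least 3 library SD below zero, with starting fluorescence score within 5 deviations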;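 note: channel opened by trigger with iodide after compound preincubation; score built on the fluorescence ratio of max minus min over baseline; more negative score means more quench and so TMEM16A activation or potentiation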
MC4R antagonist: blocks human MC4R cAMP signaling. MC4R-expressing cells, MTII-stimulated cAMP, LANCE TR-FRET. inhibition, % at 6.5 µM. AID 540295. 360,000 compounds, 0.48% hits;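 active = inhibition above its plate's cutoff, the mean of tested wells on that plate plus 3 SD, cut at about 29% in these data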
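Test system: U2OS cells stably expressing human melanocortin 4 receptor (MC4R); also added: Melanotan II challenge; compound: 6.5 µM single dose; timing: 30-min compound preincubation, 1-h Melanotan II challenge, 1-h detection, room temperature; signal: Eu-cAMP/anti-cAMP TR-FRET, emission 671 nm; repeats: one well per compound, no replicates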
Beta apoptosis: beta cell apoptosis inhibition | INS-1E cytokine-induced death, ATP luminescence, 48 h; percent of positive-control rescue, neutral wells zero | 300,000 compounds, 0.8% hits | AID 435005 | protection from apoptosis, % (concentration not given with the values);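 active = Every replicate reaches about 75%, or at least half do and their mean reaches it too, limit read from the data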;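 note: higher means more ATP so stronger rescue from cytokine killing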
MC4R barr ag: human MC4R beta-arrestin agonism confirmation | U2OS MC4R beta-arrestin recruitment, luminescence; scaled DMSO 0%, Melanotan II 100% | shares compounds with MC4R ag barr | 2,400 compounds, 31% hits | activation, % at 8.9 µM;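 active = mean activation across replicates above the hit cutoff set in the earlier primary screen, cut at about 8% in these data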
MOR-DOR barr ag: counter-screen for MC4R agonists: agonists of mu-delta opioid heterodimer | U2OS PathHunter beta-arrestin, beta-gal luminescence; percent of deltorphin B response, DMSO zero | activation, % at 9.2 µM | shares compounds with MC4R ag barr | 2,400 compounds, 5.8% hits;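 active = mean activation across replicates exceeds the hit threshold derived in the earlier primary screen, cut at about 18% in these data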
Target sequence (P35372 whole entry, looked up): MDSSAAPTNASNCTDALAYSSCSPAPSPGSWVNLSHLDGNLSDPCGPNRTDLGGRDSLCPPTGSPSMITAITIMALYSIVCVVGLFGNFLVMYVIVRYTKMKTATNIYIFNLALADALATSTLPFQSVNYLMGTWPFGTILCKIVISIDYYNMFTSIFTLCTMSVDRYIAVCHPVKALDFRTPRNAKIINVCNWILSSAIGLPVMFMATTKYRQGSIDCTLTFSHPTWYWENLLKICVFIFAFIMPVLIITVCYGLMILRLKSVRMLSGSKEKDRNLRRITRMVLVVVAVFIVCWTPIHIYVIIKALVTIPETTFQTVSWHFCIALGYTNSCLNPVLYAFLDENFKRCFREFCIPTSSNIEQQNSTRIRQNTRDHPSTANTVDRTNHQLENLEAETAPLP
Target sequence (P41143 whole entry, looked up): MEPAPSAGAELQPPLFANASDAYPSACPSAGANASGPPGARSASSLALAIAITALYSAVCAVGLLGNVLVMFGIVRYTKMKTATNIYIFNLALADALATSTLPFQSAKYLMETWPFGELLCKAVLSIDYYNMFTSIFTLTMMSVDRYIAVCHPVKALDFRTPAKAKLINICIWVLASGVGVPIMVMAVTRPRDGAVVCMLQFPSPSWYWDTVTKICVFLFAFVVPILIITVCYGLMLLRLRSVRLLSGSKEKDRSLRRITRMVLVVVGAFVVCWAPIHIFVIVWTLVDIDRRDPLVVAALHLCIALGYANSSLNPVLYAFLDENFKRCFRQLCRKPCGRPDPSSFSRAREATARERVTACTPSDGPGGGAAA
Large screens that a line does not name were inactive (follow-up assays come after a bar, where shown).

NC(=O)C1CCN(C(=O)c2ccc(NS(=O)(=O)c3ccc(Br)s3)cc2)CC1	none (no result: CSC inhib, ANO1 block, Beta apoptosis)
CCOc1ccc(C(=O)NC(=S)Nc2ccc(NC(=O)c3ccco3)c(C)c2)cc1[N+](=O)[O-]	MC4R ag barr 10 | MC4R barr ag inactive | MOR-DOR barr ag inactive
NC(Cc1ccc(F)cc1)c1csc(Nc2ccc(C(=O)c3ccccc3)cc2)n1 (centres undefined)	MC4R ag barr 13 (no result: CSC inhib, ANO1 block, TMEM16A act, Beta apoptosis) | MC4R barr ag 19 | MOR-DOR barr ag 24
COc1cc(COc2ccc(-c3nnco3)cc2)ccc1OC(F)F	MC4R ag barr 12 | MC4R barr ag inactive | MOR-DOR barr ag inactive
COc1ccc(/C=C/C(=O)OCC(=O)c2cc(C)ccc2C)cc1	none (no result: CSC inhib, ANO1 block, TMEM16A act, Beta apoptosis)
Cc1cc(C)cc(NC(=O)Cc2ccc(-n3cccc3)cc2)c1	MC4R ag barr 9.7 | MC4R barr ag inactive | MOR-DOR barr ag inactive
COc1ccc(CNC(=S)Nc2ccc3nc(N4CCOCC4)cc(C)c3c2)cc1	MC4R ag barr 41 | MC4R barr ag 11 | MOR-DOR barr ag inactive
CC(C)Cn1c(=S)[nH]c2cc(C(=O)NCc3ccccc3F)ccc2c1=O	MC4R ag barr 14 (no result: ANO1 block) | MC4R barr ag inactive | MOR-DOR barr ag inactive
COc1ccc([C@H]2CC(=O)C=C(c3ccc(C)c4ccccc34)C2)cc1	none (no result: ANO1 block)
S=C(Nc1ccc(-c2nc3ccccc3[nH]2)cc1)Nc1cccnc1	none
CC(=O)Nc1ccc(NC(=O)c2cc(-c3ccc(C)c(C)c3O)n[nH]2)cc1	MC4R ag barr 9.7 | MC4R barr ag inactive | MOR-DOR barr ag inactive
CC(=O)OCC1OC(n2cc(F)c(=O)[nH]c2=O)C(OC(C)=O)C1OC(C)=O (centres undefined)	none
O=C(NCc1cc(Cl)cc(Cl)c1)c1csc(COCCO)n1	none (no result: CSC inhib, ANO1 block, TMEM16A act, Beta apoptosis)
C#CCOc1ccc(/C=C2\SC(=S)N(Cc3cccnc3)C2=O)cc1	CSC inhib 79, MC4R ag barr 13 (no result: Beta apoptosis) | MC4R barr ag inactive | MOR-DOR barr ag inactive
O=C1CCc2cc(S(=O)(=O)N3CCN(c4ccc(F)cc4)CC3)cc3c2N1CC3	MC4R ag barr 13 | MC4R barr ag inactive | MOR-DOR barr ag inactive
O=C(CCCCCNc1nc(=S)[nH]c2ccccc12)NCCc1ccc(Cl)cc1	MC4R ag barr 12 | MC4R barr ag 11 | MOR-DOR barr ag inactive
c1cc2c(cc1C1CCCCC1)c1c3n2CCCNC3CCC1 (centres undefined)	MC4R ag barr 15 | MC4R barr ag 32 | MOR-DOR barr ag inactive
COC(=O)c1ccc(OC(=O)CN2C(=O)c3ccccc3C2=O)cc1	none
Cc1cccc(NC(=O)Nc2ccc(C)cc2Br)c1	MC4R ag barr 12 | MC4R barr ag inactive | MOR-DOR barr ag inactive
COc1ccc2oc(C(=O)Nc3ccccn3)c(C)c2c1	none
N#Cc1nc(-c2ccc(OCc3ccc(Cl)cc3)cc2)oc1NCc1cccnc1	MC4R ag barr 15 | MC4R barr ag inactive | MOR-DOR barr ag inactive
O=C(Nc1ccccc1)Nc1cc(OCC(F)(F)F)cc(OCC(F)(F)F)c1	MC4R ag barr 10 (no result: CSC inhib, ANO1 block, Beta apoptosis) | MC4R barr ag inactive | MOR-DOR barr ag inactive
CCOc1ccc(Cn2c3ccc(OC)cc3c3nc4ccccc4nc32)cc1	MC4R ag barr 30 | MC4R barr ag 38 | MOR-DOR barr ag inactive
O=C(COC(=O)c1ccc[n+]([O-])c1)Nc1ccc([N+](=O)[O-])cc1Cl	none (no result: ANO1 block)
O=C(NC1CCCC1)c1cc(-c2cccc(Cl)c2)on1	none
COc1ccc(S(=O)(=O)N2CCOCC2)cc1NC(=O)CN1C(=O)NC2(CCCCC2C)C1=O (centres undefined)	none (no result: CSC inhib, ANO1 block)
CCOC(=O)c1c(C)[nH]c(C(=O)COC(=O)c2ccc([N+](=O)[O-])o2)c1C	none (no result: ANO1 block)
CN(c1cccc(NC(=O)CCSc2ccccc2)c1)S(C)(=O)=O	none
Cc1cc(C)c2nc(Nc3nc(-c4ccccc4)cc(=O)[nH]3)nc(C)c2c1	MC4R ag barr 27 | MC4R barr ag 17 | MOR-DOR barr ag inactive
CCC1Oc2ccc(C)cc2N(CC(=O)NCCCN2CCOCC2)C1=O (centres undefined)	none (no result: CSC inhib)
O=C(C[C@@H]1C[C@@H]2c3cc(NC(=O)C4CCOCC4)ccc3O[C@@H]2[C@H](CO)O1)NCc1ccccn1	none (no result: CSC inhib, ANO1 block, TMEM16A act, Beta apoptosis)
O=C(NNc1nc2ccccc2s1)Nc1ccc(Cl)c(Cl)c1	MC4R ag barr 16 | MC4R barr ag 9.2 | MOR-DOR barr ag inactive
O=C(Nc1ccn(Cc2c(F)c(F)cc(F)c2F)n1)c1ccc(COc2cc(Cl)ccc2Cl)o1	MC4R ag barr 11 | MC4R barr ag inactive | MOR-DOR barr ag inactive
COc1ccc2nc(Cl)c(/C=N/Nc3ccccn3)cc2c1	MC4R ag barr 39 | MC4R barr ag inactive | MOR-DOR barr ag inactive
CCCCCCCCNC(=O)c1cccnc1SCC(=O)Nc1ccc(OC)cc1OC	MC4R ag barr 11 | MC4R barr ag 18 | MOR-DOR barr ag 29
COc1cc2ccccc2cc1C(=O)Nc1ccccc1N1CCCC1	none
CC(C)(C)OC(=O)N1CCC(C(=O)Nc2cccc(C(=O)NCCCc3ccccc3)c2)CC1	none (no result: CSC inhib, ANO1 block, TMEM16A act, Beta apoptosis)
CCNc1nc(SCCOc2ccc(C)cc2)nc(N(C)C)n1	none
CC1CCCCC1NC(=O)COC(=O)COc1ccccc1F (centres undefined)	none (no result: ANO1 block)
CCN(CC)S(=O)(=O)c1ccc(Cl)c(NC(=O)COc2ccc(OC)cc2)c1	MC4R ag barr 30.6 | MC4R barr ag 17.0 | MOR-DOR barr ag 26.2
C/C(=N\NC(=O)CNc1cccc(C(F)(F)F)c1)c1cccc(Br)c1	none
COc1ccc(/C=C/C=N/NC(=O)COc2ccc(OC)cc2)cc1	none
O=[N+]([O-])c1ccc(N/N=C/c2ccccc2)c(F)c1	MC4R ag barr 12 | MC4R barr ag inactive | MOR-DOR barr ag inactive
Cc1ccc(NC(=O)CN2C(=O)S/C(=C\c3cccn3C)C2=O)cc1	MC4R ag barr 15 | MC4R barr ag inactive | MOR-DOR barr ag inactive
COc1ccc(-c2sc3ccc(N4CCOCC4)cc3c2C#CC2(O)CCCCC2)cc1	CSC inhib 106, MC4R ag barr 32 (no result: ANO1 block) | MC4R barr ag 45 | MOR-DOR barr ag inactive
O=C(COC(=O)c1ccccc1OC(F)F)Nc1ccc(N2CCCCC2)cc1	MC4R ag barr 11 (no result: CSC inhib, ANO1 block, Beta apoptosis) | MC4R barr ag inactive | MOR-DOR barr ag inactive
